Test results published in ChEMBL document CHEMBL3576816, “5'-Silylated 3'-1,2,3-triazolyl Thymidine Analogues as Inhibitors of West Nile Virus and Dengue Virus” (J Med Chem, 2015).
The source made the active and inactive calls. No cut-off for these calls is given here.

Assays:
[1] = Cytotoxicity against BHK cells infected with West Nile virus replicon assessed as cell viability at 10 uM after 3 days by CellTiter 96 aqueous one solution cell proliferation assay relative to control; type: cell-based, Mesocricetus auratus; conditions: hamster, bhk, 72 h, 10 µM
In short: (§1)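 WNV replicon BHK cells, about 3 × 10^3/well, plated without antibiotic selection; next day compound in DMSO (10 μM final for screening, or eight serial dilutions), 3 days at 37°C, 5% CO2. Tetrazolium reagent, absorbance 450 nm, triplicate means versus DMSO wells; CC50 = 50% reduction in proliferation; CC50s mean ± SD of two experiments, top dose 200 μM.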

[2] = Cytotoxicity against BHK cells infected with Dengue virus replicon assessed as cell viability at 10 uM after 3 days by CellTiter 96 aqueous one solution cell proliferation assay relative to control; type: cell-based, Mesocricetus auratus; conditions: hamster, bhk, 72 h, 10 µM
In short: as §1, with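 “DENV” for “WNV”, “1.5” for “about 3”, “Tetrazolium (MTS-type)” for “Tetrazolium”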

[3] = tested on: West Nile virus; assay: Antiviral activity against West Nile virus infected in BHK-WII RepRen1B cells assessed as inhibition of viral replication at 10 uM after 3 days by luciferase reporter gene assay relative to control; type: functional; conditions: 72 h
In short: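 Compound (DMSO, 10 μM final) added next day in triplicate; lycorine 1 μM served as control inhibitor. Three days on, live-cell Renilla substrate (1:1000 in phenol-red-free DME, 10% FBS) replaced medium. Luminescence measured; triplicate means compared with DMSO-alone wells.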

[4] = tested on: Hepatitis C virus; assay: Antiviral activity against HCV; type: functional, organism-based; conditions: Hepacivirus hominis
[5] = tested on: Human immunodeficiency virus 1; assay: Antiviral activity against HIV1; type: functional, organism-based
[6] = biological target: Human immunodeficiency virus type 1 reverse transcriptase (Human immunodeficiency virus 1) (UniProt Q72547); assay: Inhibition of HIV1 reverse transcriptase
[7] = tested on: Human betaherpesvirus 5; assay: Antiviral activity against Human cytomegalovirus; type: functional, organism-based
[8] = tested on: Dengue virus; assay: Antiviral activity against Dengue virus infected in BHK pD2-hRucPac-2ATG cells assessed as inhibition of viral replication at 10 uM after 3 days by luciferase reporter gene assay relative to control; type: functional; conditions: 72 h
In short: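 Renilla luciferase-bearing DENV subgenomic replicon BHK cells, kept on 3 μg/mL puromycin, seeded at 1.5 × 10^3/well without selection. Next day, 10 μM final compound in DMSO added to triplicate wells; MPA 1 μM as control inhibitor. After 3 days, medium swapped for live-cell Renilla substrate (1:1000, phenol-red-free DME, 10% FBS). Luminescence read; triplicate mean compared with DMSO-only wells.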

[9] = tested on: unidentified influenza virus; assay: Antiviral activity against Influenzae virus; type: functional, organism-based
[10] = tested on: West Nile virus; assay: Antiviral activity against West Nile virus infected in BHK-WII RepRen1B cells assessed as inhibition of viral replication after 3 days by luciferase reporter gene assay; type: functional, organism-based; conditions: 72 h
[11] = tested on: dengue virus type 3; assay: Displacement of [3H]-SAM from biotinylated Dengue virus 3 methyltransferase expressed in Escherichia coli at 20 uM preincubated for 20 mins followed by [3H]-SAM addition measured after 15 mins by scintillation counting analysis
In short: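 Biotinylated refolded E. coli-expressed DENV3 MTase (580 nM) with SPA beads (1.5 mg/mL) and 20 μM competitor (compound, SAM or sinefungin) in Tris pH 7.5 buffer with NaCl, KCl, MgCl2, MnCl2, CHAPS, 20 min at 23°C; 3H-SAM (425 nM) added, 15 min at 23°C, centrifuged, scintillation proximity counting.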

[12] = Cytotoxicity against BHK cells infected with West Nile virus replicon assessed as cell viability after 3 days by CellTiter 96 aqueous one solution cell proliferation assay; type: cell-based, Mesocricetus auratus; conditions: hamster, 72 h; in short: as §1

SMILES: Cc1cn([C@H]2C[C@H](n3nncc3-c3ccc(Oc4ccccc4)cc3)[C@@H](CO[Si](C)(C)C(C)(C)C)O2)c(=O)[nH]c1=O
- Activity [1]: 79%
- Activity [2]: 73%
- inhibition at 10 µM [3]: 95%
- Activity [4]: inactive
- Activity [5]: inactive
- inhibition [6]: inactive
- Activity [7]: inactive
- inhibition at 10 µM [8]: 95%
- Activity [9]: inactive

SMILES: Cc1cn([C@H]2C[C@H](N3C(=O)CSC3c3c4ccccc4cc4ccccc34)[C@@H](CO[Si](C)(C)C(C)(C)C)O2)c(=O)[nH]c1=O (mixture of isomers)
- Activity [1]: 90%
- Activity [2]: 97%
- inhibition at 10 µM [3]: 85%
- EC50 [10]: 9 µM
- Activity [4]: inactive
- Activity [5]: inactive
- inhibition [6]: inactive
- Activity [7]: inactive
- inhibition at 10 µM [8]: 46%
- inhibition [11]: Active
- Activity [9]: inactive
- CC50 [12]: 27 µM

SMILES: Cc1cn([C@H]2C[C@H](n3cc(-c4cc5ccccc5c5ccccc45)nn3)[C@@H](CO[Si](C)(C)C(C)(C)C)O2)c(=O)[nH]c1=O
- Activity [1]: 100%
- Activity [2]: 81%
- inhibition at 10 µM [3]: 97%
- Activity [4]: inactive
- Activity [5]: inactive
- inhibition [6]: inactive
- Activity [7]: inactive
- inhibition at 10 µM [8]: 77%
- Activity [9]: inactive

SMILES: Cc1cn([C@H]2C[C@H](NC(=O)c3c4ccccc4cc4ccccc34)[C@@H](CO[Si](C)(C)C(C)(C)C)O2)c(=O)[nH]c1=O
- Activity [1]: 100%
- Activity [2]: 98%
- inhibition at 10 µM [3]: 0%
- Activity [4]: inactive
- Activity [5]: inactive
- inhibition [6]: inactive
- Activity [7]: inactive
- inhibition at 10 µM [8]: 7.6%
- Activity [9]: inactive

SMILES: Cc1cn([C@H]2C[C@H](NC(=O)C(c3ccccc3)(c3ccccc3)c3ccccc3)[C@@H](CO[Si](C)(C)C(C)(C)C)O2)c(=O)[nH]c1=O
- Activity [1]: 100%
- Activity [2]: 100%
- inhibition at 10 µM [3]: 54%
- EC50 [10]: 9.9 µM
- Activity [4]: inactive
- Activity [5]: inactive
- inhibition [6]: inactive
- Activity [7]: inactive
- inhibition at 10 µM [8]: 28%
- inhibition [11]: Active
- Activity [9]: inactive
- CC50 [12]: 15 µM

SMILES: Cc1cn([C@H]2C[C@H](n3nncc3C3CC3)[C@@H](CO[Si](C)(C)C(C)(C)C)O2)c(=O)[nH]c1=O
- Activity [1]: 100%
- Activity [2]: 93%
- inhibition at 10 µM [3]: 21%
- Activity [4]: inactive
- Activity [5]: inactive
- inhibition [6]: inactive
- Activity [7]: inactive
- inhibition at 10 µM [8]: 6.4%
- Activity [9]: inactive

SMILES: Nc1ncnc2c1ncn2[C@@H]1O[C@H](C[C@@H](N)CC[C@H](N)C(=O)O)[C@@H](O)[C@H]1O
- inhibition [11]: Active

SMILES: COc1ccc2cc(-c3cnnn3[C@H]3C[C@H](n4cc(C)c(=O)[nH]c4=O)O[C@@H]3CO[Si](c3ccccc3)(c3ccccc3)C(C)(C)C)ccc2c1
- Activity [1]: 38%
- Activity [2]: 11%
- inhibition at 10 µM [3]: 99%
- Activity [4]: inactive
- Activity [5]: inactive
- inhibition [6]: inactive
- Activity [7]: inactive
- inhibition at 10 µM [8]: 100%
- Activity [9]: inactive

SMILES: C[S+](CC[C@H](N)C(=O)[O-])C[C@H]1O[C@@H](n2cnc3c(N)ncnc32)[C@H](O)[C@@H]1O (stereo not given in full)
- inhibition [11]: Active

SMILES: Cc1cn([C@H]2C[C@H](N3C(=O)CSC3c3ccc4[nH]ccc4c3)[C@@H](CO[Si](C)(C)C(C)(C)C)O2)c(=O)[nH]c1=O (mixture of isomers)
- Activity [1]: 99%
- Activity [2]: 99%
- inhibition at 10 µM [3]: 92%
- EC50 [10]: 3.4 µM
- Activity [4]: inactive
- Activity [5]: inactive
- inhibition [6]: inactive
- Activity [7]: inactive
- inhibition at 10 µM [8]: 49%
- inhibition [11]: Active
- Activity [9]: inactive
- CC50 [12]: 15 µM

SMILES: Cc1cn([C@H]2C[C@H](NC(=O)c3ccc4ccccc4c3)[C@@H](CO[Si](C)(C)C(C)(C)C)O2)c(=O)[nH]c1=O
- Activity [1]: 51%
- Activity [2]: 10%
- inhibition at 10 µM [3]: 99%
- Activity [4]: inactive
- Activity [5]: inactive
- inhibition [6]: inactive
- Activity [7]: inactive
- inhibition at 10 µM [8]: 98%
- Activity [9]: inactive

SMILES: Cc1cn([C@H]2C[C@H](NC(=O)c3c[nH]c4ccccc34)[C@@H](CO[Si](C)(C)C(C)(C)C)O2)c(=O)[nH]c1=O
- Activity [1]: 93%
- Activity [2]: 27%
- inhibition at 10 µM [3]: 19%
- Activity [4]: inactive
- Activity [5]: inactive
- inhibition [6]: inactive
- Activity [7]: inactive
- inhibition at 10 µM [8]: 90%
- Activity [9]: inactive

SMILES: Cc1cn([C@H]2C[C@H](N3C(=O)CSC3c3ccccc3)[C@@H](CO[Si](C)(C)C(C)(C)C)O2)c(=O)[nH]c1=O (mixture of isomers)
- Activity [1]: 94%
- Activity [2]: 98%
- inhibition at 10 µM [3]: 26%
- Activity [4]: inactive
- Activity [5]: inactive
- inhibition [6]: inactive
- Activity [7]: inactive
- inhibition at 10 µM [8]: 22%
- Activity [9]: inactive

SMILES: Cc1cn([C@H]2C[C@H](n3nncc3COc3ccccc3)[C@@H](CO[Si](C)(C)C(C)(C)C)O2)c(=O)[nH]c1=O
- Activity [1]: 100%
- Activity [2]: 84%
- inhibition at 10 µM [3]: 50%
- Activity [4]: inactive
- Activity [5]: inactive
- inhibition [6]: inactive
- Activity [7]: inactive
- inhibition at 10 µM [8]: 28%
- Activity [9]: inactive

SMILES: Cc1cn([C@H]2C[C@H](n3nncc3-c3ccc(-c4ccccc4)cc3)[C@@H](CO[Si](C)(C)C(C)(C)C)O2)c(=O)[nH]c1=O
- Activity [1]: 10%
- Activity [2]: 47%
- inhibition at 10 µM [3]: 100%
- Activity [4]: inactive
- Activity [5]: inactive
- inhibition [6]: inactive
- Activity [7]: inactive
- inhibition at 10 µM [8]: 99%
- Activity [9]: inactive

SMILES: COc1ccc2cc(-c3cnnn3[C@H]3C[C@H](n4cc(C)c(=O)[nH]c4=O)O[C@@H]3CO[Si](C(C)C)(C(C)C)C(C)C)ccc2c1
- Activity [1]: 67%
- Activity [2]: 53%
- inhibition at 10 µM [3]: 98%
- Activity [4]: inactive
- Activity [5]: inactive
- inhibition [6]: inactive
- Activity [7]: inactive
- inhibition at 10 µM [8]: 98%
- Activity [9]: inactive

SMILES: Cc1cn([C@H]2C[C@H](n3nncc3-c3cc4ccccc4c4ccccc34)[C@@H](CO[Si](C)(C)C(C)(C)C)O2)c(=O)[nH]c1=O
- Activity [1]: 69%
- Activity [2]: 100%
- inhibition at 10 µM [3]: 99%
- Activity [4]: inactive
- Activity [5]: inactive
- inhibition [6]: inactive
- Activity [7]: inactive
- inhibition at 10 µM [8]: 21%
- Activity [9]: inactive

SMILES: Cc1cn([C@H]2C[C@H](NC(=O)NC34CC5CC(CC(C5)C3)C4)[C@@H](CO[Si](C)(C)C(C)(C)C)O2)c(=O)[nH]c1=O
- EC50 [10]: 10 µM
- inhibition [11]: Active
- CC50 [12]: 16 µM

SMILES: Cc1cn([C@H]2C[C@H](NC(=O)c3cccc4ccccc34)[C@@H](CO[Si](C)(C)C(C)(C)C)O2)c(=O)[nH]c1=O
- Activity [1]: 94%
- Activity [2]: 99%
- inhibition at 10 µM [3]: 37%
- EC50 [10]: 33 µM
- Activity [4]: inactive
- Activity [5]: inactive
- inhibition [6]: inactive
- Activity [7]: inactive
- inhibition at 10 µM [8]: 11%
- inhibition [11]: Active
- Activity [9]: inactive
- CC50 [12]: > 200 µM

SMILES: Cc1cn([C@H]2C[C@H](N)[C@@H](CO[Si](C)(C)C(C)(C)C)O2)c(=O)[nH]c1=O
- Activity [1]: 100%
- Activity [2]: 100%
- inhibition at 10 µM [3]: 0%
- Activity [4]: inactive
- Activity [5]: inactive
- inhibition [6]: inactive
- Activity [7]: inactive
- inhibition at 10 µM [8]: 0%
- Activity [9]: inactive
